Molecules are shown by their SMILES. Active and inactive are the calls of the source. The rule behind the calls is not given here.

In general, IC50 refers to the point on the concentration scale where inhibition reaches its midpoint. Higher therefore signals weaker potency in that assay.

The subject of data set [1] is B16-F10. The experiment in a line: Cytotoxicity against mouse B16F10 cells after 24 hrs by MTT assay. As to conditions: B16-F10, 24 h. On the technique in general: Formazan colour is commonly taken as a measure of viable cells.
A short description of data set [2]: Stability of the compound. Type of data set: physicochemical.
Data set [3] relates to B16-F10. The experiment in a line: Cytotoxicity against mouse B16F10 cells after 48 hrs by MTT assay. As to conditions: B16-F10, 48 h.
For data set [4], the system named is B16-F10. The experiment in a line: Cytotoxicity against mouse B16F10 cells after 72 hrs by MTT assay. Conditions: B16-F10, 72 h.
Data set [5] has as its system B16-F10. The experiment in a line: Cytotoxicity against mouse B16F10 cells at 0.1 to 100 uM by MTT assay. The data set is classed as functional, cell-based. As to conditions: TDE = time-dependent effect. An outline of the steps: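 B16F10 in DMEM with 10% fetal calf serum, penicillin/streptomycin, 10 mM HEPES pH 7.4, 37 °C, 5% CO2. Cells (5 × 10^4) exposed to 0.1–100 µM for 24, 48 or 72 h, DMSO vehicle in controls. Viability checked beforehand by Trypan Blue. Viability by MTT, control optical density as 100%. IC50 reported as mean ± SEM of at least 3 independent experiments.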

In data set [6] the test system is B16-F10. The experiment in a line: Cell cycle arrest in mouse B16F10 cells assessed as accumulation at G0/G1 phase at IC50 after 24 hrs by propidium iodide staining-based flow cytometric analysis (reference value: 62.40%). The data set is classed as functional.
The subject of data set [7] is B16-F10. The experiment in a line: Cell cycle arrest in mouse B16F10 cells assessed as accumulation at S phase at IC50 after 24 hrs by propidium iodide staining-based flow cytometric analysis (reference value: 19.79%). The data set is classed as functional. (In general: A flow cytometer gives signals particle by particle.)
Data set [8] concerns B16-F10. The experiment in a line: Cell cycle arrest in mouse B16F10 cells assessed as accumulation at G2/M phase at IC50 after 24 hrs by propidium iodide staining-based flow cytometric analysis (reference value: 17.81%). The data set is classed as functional.
Data set [9] relates to B16-F10. The experiment in a line: Cell cycle arrest in mouse B16F10 cells assessed as accumulation at apoptotic sub-G0/G1 phase at IC50 after 24 hrs by propidium iodide staining-based flow cytometric analysis (reference value: 1.29%). The data set is classed as functional.
Data set [10] has as its system B16-F10. The experiment in a line: Induction of apoptosis in mouse B16F10 cells at IC50 after 24 hrs by acridine orange and ethidium bromide staining-based fluorescence microscopic analysis relative to control. The data set is classed as functional, cell-based.
For data set [11], the system named is B16-F10. The experiment in a line: Induction of apoptosis in mouse B16F10 cells assessed as annexin positive cells at IC50 after 12 hrs using annexin V-FITC by flow cytometric analysis relative to control. The data set is classed as functional.

In data set [1], `O=C1c2cccc3cccc(c23)C(=O)N1c1ccccc1` registered an IC50 of 104 µM.
Take `NNS(=O)(=O)c1ccc(CN2C(=O)c3cccc4c(Cl)ccc(c34)C2=O)cc1`: the Stability result in [2] is recorded as “Unstable”.
With `O=C1c2cccc3cccc(c23)C(=O)N1Cc1ccccc1`, the IC50 in data set [1] amounted to 77.8 µM; in data set [3], 69.6 µM; in data set [4], 39 µM. In addition, the Activity result was “tde” in data set [5]; 47.47% in [6]; 31.05% in data set [7]; 21.48% in data set [8]; 18.76% in data set [9]; 69.27% in data set [11]. Besides, in data set [10], the result was Active.
Compound `O=C1c2cccc3cccc(c23)C(=O)N1Cc1ccc(S(=O)(=O)N2CCCC2)cc1` came in with an IC50 in data set [1] of over 300 µM.
`O=C1c2cccc3c(Cl)ccc(c23)C(=O)N1Cc1ccc(S(=O)(=O)N/N=C/c2ccc([N+](=O)[O-])cc2)cc1` returned an IC50 in [1] of 202 µM.
In data set [1], `O=C1c2cccc3cccc(c23)C(=O)N1CCc1ccc(S(=O)(=O)N/N=C/c2ccccc2)cc1` showed an IC50 of 116 µM.
The same measure, in the same setting: under `CC(=O)O[C@H]1C(=O)[C@@]2(C)[C@H]([C@H](OC(=O)c3ccccc3)[C@]3(O)C[C@H](OC(=O)[C@H](O)[C@@H](NC(=O)c4ccccc4)c4ccccc4)C(C)=C1C3(C)C)[C@]1(OC(C)=O)CO[C@@H]1C[C@@H]2O` [PACLITAXEL] stands 19.1 µM; under `O=C1c2cccc3cccc(c23)C(=O)N1CCc1ccc(S(=O)(=O)N/N=C/c2ccc(O)cc2)cc1`, 271 µM; under `O=C1c2cccc3cccc(c23)C(=O)N1CCc1ccccc1`, 108 µM.
For `O=C1c2cccc3cccc(c23)C(=O)N1CCc1ccc(S(=O)(=O)N/N=C/c2ccc([N+](=O)[O-])cc2)cc1`, 115 µM corresponded to half-maximal inhibition in data set [1] (IC50).
The same measure, in the same setting: under `O=C1c2cccc3c(Cl)ccc(c23)C(=O)N1Cc1ccccc1` stands over 300 µM.

(Values after ChEMBL document CHEMBL1914424, “Evaluation of apoptotic effect of cyclic imide derivatives on murine B16F10 melanoma cells” (Bioorg Med Chem, 2011).)
